DSG3 Ab inh: human desmoglein-3 autoantibody binding inhibition | AID 588358 | actives 0.48% (n = 310,000) | DSG3-coupled beads, scFv-anti-DSG3-GFP binding, flow cytometry; stronger effect = lower value | binding (percent of control), % at 10 µM | P32926;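 active means binding more than 3 SD below its plate's average and above zero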;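 further: hits lower antibody fragment binding to DSG3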
Arrestin-AP2 inh: inhibitors of human beta-arrestin and AP2 interaction; FITC-arrestin peptide / GST-AP2 beads, flow cytometry; AP2 beta2 appendage carries R879A mutation; inhibition, % at 10 µM; actives 0.31% (n = 340,000);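 active means inhibition above a set limit, near 3 SD of compounds lacking own fluorescence, cut at about 54% in these data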;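 further: plate controls were DMSO wells for no effect and 5 µM unlabelled arrestin peptide for full effect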
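test system = AP2 appendage R879A on GSH beads | buffer or medium = PBS plus Tween 20 (0.05%) and BSA (0.1%) | incubation = 12 min plus 1 h, RT | detection = bead flow cytometry, FITC channel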
ALR inh: inhibitors of human sulfhydryl oxidase ALR; P55789; purified ALR, DTT oxidation, H2O2 HRP-luminol luminescence; inhibition, % (test concentration not listed); actives 3.8% (n = 290,000); AID 485317;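 active means mean replicate inhibition above about 79%, with every replicate also reaching it, limit read from the data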
Target sequence (P55789 whole entry, looked up): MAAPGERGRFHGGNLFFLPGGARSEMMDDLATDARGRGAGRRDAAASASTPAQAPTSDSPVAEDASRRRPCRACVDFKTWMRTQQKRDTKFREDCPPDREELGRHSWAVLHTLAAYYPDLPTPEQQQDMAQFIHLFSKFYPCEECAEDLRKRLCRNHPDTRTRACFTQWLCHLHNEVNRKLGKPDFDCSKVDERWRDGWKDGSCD
PolyA inh: yeast polyadenylation inhibition; actives 0.02% (n = 300,000); S. cerevisiae SKY197-pL101 polyadenylation reporter, beta-gal luminescence; efflux-impaired pdr1/pdr3 knockout yeast; score 100 = 6 SD above DMSO; AID 1875; activity score, % at 12 µM;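 active means lowest replicate activity score at least 50, where 100 means six control SD above control mean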;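 further: yeast exposed to compound for 9 h at 30 °C; higher score means more reporter readthrough which indicates perturbed polyadenylation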
NALP1 inh: blocks the NALP1 inflammasome reconstituted in yeast | S. cerevisiae NALP1/ASC/caspase-1 growth, X-gal OD620, 72 h | inhibition, % at 10 µM | actives 0.61% (n = 280,000) | AID 2071; in the data active means inhibition mostly above about 24%, no sharp cut-off; inactive means mostly below about 32%
NLRP3 yeast inh: NALP3 inhibition in yeast; Yeast reconstituted NLRP3/ASC/caspase-1, beta-gal luminescence, 24 h; actives 0.39% (n = 330,000); inhibition, % at 10 µM; AID 2825;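 active means inhibition of 50% or more; inactive means inhibition below 50%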;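 further: plate controls were induced DMSO wells for no effect and uninduced yeast grown without galactose for full effect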
* marks the source's active call; other numbers are inactive results; ? = inconclusive; / = not tested or not shown. Rows were chosen to be rich in hits. Some 4.6% of all compounds tested hit in one or more screens of this group.

SMILES | DSG3 Ab inh | Arrestin-AP2 inh | ALR inh | PolyA inh | NALP1 inh | NLRP3 yeast inh
CC(C)=C1SC(N2CCN(c3cccc(C(F)(F)F)c3)CC2)=NC1=O | 42* | 6 | -6 | 36 | 7 | 12
CC1(C)CC(=O)C(=Cc2cn(CCC#N)nc2-c2ccc(F)cc2)C(=O)C1 | 82 | 13 | 95* | -3 | 18 | 5
O=C(Nc1ccc2c(c1)C(=O)N(c1ccccc1)C2=O)c1cccs1 | 87* | -4 | -4 | 6 | -12 | 9
O=C(N/N=C/c1c(O)n(Cc2ccccc2)c(=O)c2ccccc12)c1cccnc1 | 110 | 7 | 98* | 4 | 19 | 8
CCOC(=O)c1c(C)nc(C)c2c(=O)oc3ccccc3c12 | 95* | -17 | -1 | -8 | -4 | 24
O=C(CSc1nccn(-c2ccc(F)c(F)c2)c1=O)NC1CCCC1 | 104 | -7 | / | -6 | / | 11
CCOc1cc(/C=N/Nc2nn3cnnc3c3ccccc23)ccc1O | 98 | 13 | 82* | -7 | -18 | -17
Clc1c(-c2nnc3n2CCC3)sc2ccccc12 | 110 | -2 | -4 | 5 | 22 | 29
Cc1cccc(NC(=O)CSCC(=O)Nc2sccc2C#N)c1 | 103 | 16 | 98* | 4 | / | 16
Cc1ccc(S(=O)(=O)N2CCN(S(=O)(=O)c3ccccc3Br)C2=O)cc1 | 102 | 42 | / | / | / | /
Cc1nnc(SCC(=O)c2ccc(Cl)cc2)n(N)c1=O | 106 | -4 | 99* | / | 2 | 10
COc1cccc2cc(C(=O)C3=C(O)C(=O)N(c4cc(C)on4)C3c3cccs3)oc12 (configuration not stated) | 102 | 23 | 98* | 16 | 5 | 10
Cc1ccc(NC(=O)COc2ccc(-n3cnnn3)cc2)cc1C | 97 | 1 | -11 | -15 | 12 | 2
O=c1cc(CN2CCN(c3ccc(O)cc3)CC2)nc2scc(-c3ccccc3)n12 | 101 | 18 | 94* | -3 | 0 | 12
O=C1CC(N2CCc3ccccc32)C(=O)N1c1ccccc1 (configuration not stated) | / | 32 | 99* | -10 | / | 12
Cc1cc(-n2c(C)cc(C(=O)COc3ccc(Cl)cc3C(N)=O)c2C)no1 | / | -5 | -4 | / | / | 12
Cc1onc(-c2ccccc2)c1C(=O)NNC(=S)NC(=O)/C=C/c1ccccc1 | 82 | -4 | 76* | -7 | 5 | 24
Nc1nc(C2CC2)c(Sc2sc(N)nc2C2CC2)s1 | 100 | 31 | 99* | -13 | 4 | 15
COC(=O)c1nnn(-c2nonc2N)c1CN1CCc2ccccc21 | 100 | 12 | 98* | -14 | 14 | 0
COc1cc(C(=O)NS(=O)(=O)c2ccccc2C)ccc1Cc1cn(C)c2ccc(NC(=O)OC3CCCC3)cc12 | / | / | 97* | 4 | 2 | 0
O=[N+]([O-])c1ccccc1/C=N/n1c(-c2cccnc2)n[nH]c1=S | 84 | -1 | 31 | 0 | -1 | 16
CN1CCc2c(sc(NC(=O)c3cc(Cl)sc3Cl)c2C(N)=O)C1 | / | / | 97* | -19 | 29 | 18
Cc1cc(S(=O)(=O)N2CCCC(N3CCOCC3)C2)c(C)cc1Cl (configuration not stated) | 119 | 31 | -2 | 4 | 24 | 17
COc1ccc(N2CCN(C(=O)c3c(Cl)cnn3C)CC2)cc1 | 109 | -5 | 99* | -9 | 5 | 5
Cc1[nH]nc(-c2ccc(O)cc2O)c1-c1ccc(Cl)cc1 | / | 3 | 82* | -1 | 4 | 1
SMILES | DSG3 Ab inh | Arrestin-AP2 inh | ALR inh | PolyA inh | NALP1 inh | NLRP3 yeast inh
O=C(CC(c1ccccc1)c1ccccc1)Nc1ccc(O)cc1 | 85 | 3 | 99* | 4 | 19 | 20
O=C(N/N=C/c1ccc(N2CCOCC2)cc1)c1ccc(NS(=O)(=O)c2cccs2)cc1 | 120 | -18 | 17 | 6 | -3 | -11
Nc1nc(CN2CCN(C(=O)c3ccco3)CC2)nc(Nc2cccc(Cl)c2)n1 | 109 | -4 | 95* | / | -8 | 5
CSc1ccccc1OCc1cc(C(=O)N(Cc2nccn2C)C(C)C)no1 | 102 | 3 | 6 | ? | 6 | 23
COc1cccc(C2C(C(=O)c3cc4cccc(OC)c4o3)=C(O)C(=O)N2c2cc(C)on2)c1OC (configuration not stated) | / | 27 | 9 | 11 | 8 | 22
CC(C)c1ccc(NC(=O)c2ccccc2NC(=O)C2CC=CCC2C(=O)O)cc1 (configuration not stated) | 119 | 12 | 13 | / | 3 | 16
CCOC(=O)C1CCCN(c2c(NCCCN(CC)c3cccc(C)c3)c(=O)c2=O)C1 (configuration not stated) | 106 | -10 | 98* | 10 | -7 | 6
O=c1cc(CO)oc(CN2CCN(c3ccccc3)CC2)c1O | 94 | -3 | 98* | 1 | 15 | -5
COc1ccc(NS(=O)(=O)c2ccc(C)c(NC(=O)CN3C(=O)NC4(CCCC4)C3=O)c2)cc1 | 112 | -6 | / | / | / | 12
O=[N+]([O-])c1ccc(S(=O)(=O)c2ccccc2)nc1 | 92 | 7 | 98* | 2 | 21 | -32
COc1cc(NC(=O)c2ccccc2)c(OC)cc1NC(C)=O | / | -2 | / | 1 | 7 | 15
CC(C)(C)[C@@H]1C=C(C(=O)NCc2ccccc2)O[C@H](OCc2ccc(CO)cc2)C1 | 104 | -5 | -31 | -12 | 4 | 18
CCOC(=O)c1c(NC(=O)CSc2nnnn2C)sc(C)c1C | 99 | 0 | 4 | -16 | 8 | 15
COc1ccc(NC(=O)COc2ccccc2C)cc1S(=O)(=O)N1CCCCC1 | 109 | -9 | -14 | 1 | / | 22
O=C(NNC(=S)NC(=O)c1cccs1)c1ccc(O)cc1 | 113 | -2 | 73 | / | 0 | 9
COc1cccc(CN(C)CCCn2cnc3c(SC)ncnc32)c1 | 109 | / | / | / | / | /
COC(=O)c1ccccc1NC(=O)COC(=O)Cc1ccc(S(=O)(=O)N2CCOCC2)s1 | 114 | 46 | / | / | / | /
COc1ccc(S(=O)(=O)NCC2CCCN(Cc3ccc(C)o3)C2)cc1 (configuration not stated) | 98 | 40 | 6 | 11 | 33* | -9
O=C(c1ccc(CS(=O)Cc2ccccc2Cl)o1)N1CCN(c2cccc(Cl)c2)CC1 (configuration not stated) | 102 | -11 | 99* | 0 | -16 | 11
CCOC(=O)CCC(NC(=O)c1ccc(Nc2nc3ccccc3nc2C(=O)OCC)cc1)C(=O)OCC (configuration not stated) | 88 | -18 | / | / | / | /
CCCCc1ccc(Nc2nc(CCC)cc(=O)[nH]2)cc1 | ? | -1 | -5 | 20 | 5 | 7
CC1=C(C(=O)OCCBr)C(c2cccc3ccccc23)NC(=O)N1 (configuration not stated) | 88 | -5 | -18 | -15 | 11 | 12
COc1ccc(C(=O)Nc2ccc3oc(-c4cccnc4)nc3c2)cc1OC | 104 | 1 | -3 | 1 | 0 | 22

Assay outcomes as filed in PubChem BioAssay.
